{"data": "Published values collected from several papers", "target": "Acetylcholinesterase (ACHE, Homo sapiens, UniProt P22303)", "action": "inhibitor", "note": "Compare with care: the assays were run in different laboratories. pIC50: −log10 of the molar value."}
{"SMILES": "O=[N+]([O-])c1c[nH]c(-c2n[nH]c(=S)n2/N=C/c2ccc(Cl)c(Cl)c2)c1", "test": "enzyme activity, Ellman", "pIC50": 4.85}
{"SMILES": "COc1ccccc1C=NNC(=O)c1cc(-c2cn(C)c3ccccc23)on1", "test": "enzyme activity", "pIC50": 4.47}
{"SMILES": "O=C(NCCN1CCCCC1)c1ccc([N+](=O)[O-])cc1", "test": "enzyme activity, Ellman", "pIC50": 5.62}
{"SMILES": "O=[N+]([O-])c1c[nH]c(-c2n[nH]c(=S)n2/N=C/c2cc(Cl)cc(Cl)c2)c1", "test": "enzyme activity, Ellman", "pIC50": 4.87}
{"SMILES": "Cn1cc(-c2cc(C(=O)NN=Cc3ccncc3)no2)c2ccccc21", "test": "enzyme activity", "pIC50": "< 4.00"}
{"SMILES": "COc1ccc(S(=O)(=O)Oc2ccc(C=NNC(=O)c3ccc(F)cc3)cc2)cc1", "test": "enzyme activity, Ellman", "pIC50": 7.92}
{"SMILES": "C#CCN(C)CCCCCCCOc1cccc(CN(C)c2c3c(nc4ccccc24)CCCC3)c1", "test": "enzyme activity, Ellman", "pIC50": 5.94}
{"SMILES": "O=C(NCCN1CCCCC1)c1cccc(F)c1", "test": "enzyme activity, Ellman", "pIC50": 5.80}
{"SMILES": "O=[N+]([O-])c1c[nH]c(-c2n[nH]c(=S)n2/N=C/c2cc(O)cc(F)c2)c1", "test": "enzyme activity, Ellman", "pIC50": 5.06}
{"SMILES": "CSc1ccc(C=NNC(=O)c2cc(-c3cn(C)c4ccccc34)on2)cc1", "test": "enzyme activity", "pIC50": "< 4.00"}
{"SMILES": "COc1ccc(/C=N/n2c(-c3cc([N+](=O)[O-])c[nH]3)n[nH]c2=S)cc1", "test": "enzyme activity, Ellman", "pIC50": 4.60}
{"SMILES": "O=C(NCCN1CCCCC1)c1ccccc1F", "test": "enzyme activity, Ellman", "pIC50": 7.89}
{"SMILES": "Cn1cc(-c2cc(C(=O)NN=Cc3ccccc3)no2)c2ccccc21", "test": "enzyme activity", "pIC50": "< 4.00"}
{"SMILES": "C#CCN(C)CCCCCCOCc1ccc(CN(C)c2c3c(nc4ccc(C)cc24)CCCC3)cc1", "test": "enzyme activity, Ellman", "pIC50": 4.34}
{"SMILES": "COc1cccc(C(=O)NCCN2CCCCC2)c1", "test": "enzyme activity, Ellman", "pIC50": 5.28}
{"SMILES": "C#CCN(C)CCCOc1cccc(CN(C)c2c3c(nc4ccccc24)CCCC3)c1", "test": "enzyme activity, Ellman", "pIC50": 5.55}
{"SMILES": "O=[N+]([O-])c1c[nH]c(-c2n[nH]c(=S)n2/N=C/c2ccc(Cl)cc2[N+](=O)[O-])c1", "test": "enzyme activity, Ellman", "pIC50": 4.82}
{"SMILES": "C#CCN(C)CCCCOCc1ccc(CN(C)c2c3c(nc4ccc(C)cc24)CCCC3)cc1", "test": "enzyme activity, Ellman", "pIC50": 4.79}
{"SMILES": "CNC(=O)c1ccc(-c2cnn3ccc(C(=O)N(C)c4ccc(Cl)c(C(=O)O)c4)cc23)cc1", "test": "cell-free assay", "pIC50": "< 4.52"}
{"SMILES": "COc1ccc(S(=O)(=O)Oc2ccccc2C=NNC(=O)c2ccc(F)cc2)cc1", "test": "enzyme activity, Ellman", "pIC50": 6.97}
{"SMILES": "C#CCN(C)CCCCOCc1ccc(CN(C)c2c3c(nc4ccccc24)CCCC3)cc1", "test": "enzyme activity, Ellman", "pIC50": 5.63}
